Compound activity as filed in PubChem BioAssay.
M18AAP inhibitor: blocks P. falciparum M18 aspartyl aminopeptidase; recombinant PfM18AAP, H-Glu-NHMec fluorogenic cleavage; inhibition, % at 7.35 µM; 1.2% of 290,000 active; AID 1822;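 active = inhibition above the campaign mean inhibition over all tested compounds plus 3 SD, cut at about 28% in these data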;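 note: 0% = plate median of test compound wells and 100% = 2 mM ZnCl2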
AHR activator: activates the human aryl hydrocarbon receptor. P35869. AHR-responsive luciferase reporter cells, luminescence. activation, % at 5 µM. 2.5% of 320,000 active; in the data active = activation above about 47%;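 note: 0% = vehicle wells and 100% = reference agonist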
SENP1 inh: SENP1 (human) catalytic domain inhibition; Q9P0U3; recombinant SENP1 catalytic domain, CyPet-SUMO1-YPet FRET cleavage; inhibition, % at 10 µM; 0.21% of 360,000 active; AID 624204;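 active = inhibition at least 30% at 10 µM, raw YFP signal under a set limit, fluorescence ratio 0.5 to 1.5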;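 note: 0% = enzyme with DMSO and 100% = no enzyme wells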
Target sequence (Q9P0U3 419-644 limits assumed): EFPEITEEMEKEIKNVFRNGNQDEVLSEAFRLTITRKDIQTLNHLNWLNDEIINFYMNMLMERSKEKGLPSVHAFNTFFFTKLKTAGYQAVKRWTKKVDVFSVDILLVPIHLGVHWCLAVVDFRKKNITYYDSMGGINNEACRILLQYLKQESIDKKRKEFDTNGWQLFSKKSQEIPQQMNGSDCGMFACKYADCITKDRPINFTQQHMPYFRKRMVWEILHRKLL
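System: Recombinant human SENP1 catalytic domain, His6-tagged | Incubation: Enzyme reaction for 50 min at room temperature, dark | Medium: Tris pH 8 with BME, BSA, NP40 and catalase | Also added: 25 nM SUMO1 FRET substrate | Compound: 10 µM single point, 0.5% DMSO | Measured by: FRET fluorescence in CFP and YFP emission channels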
GAA850 FXN act: activators of GAA850 frataxin (FXN) promoter. HEK293 lucGAA850 FXN promoter luciferase reporter, 24 h; percent of 10 µM SAHA response. activation, % at 6 µM. 0.56% of 360,000 active;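 active = activation above the average of all compounds screened plus 3 SD, cutoff fixed separately per campaign, cut at about 7.5% in these data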;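 note: 0% = DMSO wells and 100% = 10 µM SAHA wells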
CTSL1 counter: counter-screen for PFM18AAP inhibitors: inhibitors of F. hepatica cathepsin L1. recombinant F. hepatica cathepsin L1, Z-Leu-Arg-MCA fluorescence. inhibition, % at 5.96 µM. 0.49% of 300,000 active. AID 1906;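 active = inhibition above the mean of all tested compounds plus 3 SD, set per screening campaign, cut at about 17% in these data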;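 note: 0% = plate median of test compound wells and 100% = 1 µM Z-Phe-Ala-diazomethylketone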
HDAC3 inhib: blocks human histone deacetylase 3; O15379; recombinant HDAC3, fluorogenic peptide/trypsin coupled, fluorescence; inhibition, % at 8.3 µM; 0.15% of 320,000 active; AID 2718; in the data active = inhibition above about 26%, passing the limit was not always enough
Target sequence (O15379 whole entry, looked up): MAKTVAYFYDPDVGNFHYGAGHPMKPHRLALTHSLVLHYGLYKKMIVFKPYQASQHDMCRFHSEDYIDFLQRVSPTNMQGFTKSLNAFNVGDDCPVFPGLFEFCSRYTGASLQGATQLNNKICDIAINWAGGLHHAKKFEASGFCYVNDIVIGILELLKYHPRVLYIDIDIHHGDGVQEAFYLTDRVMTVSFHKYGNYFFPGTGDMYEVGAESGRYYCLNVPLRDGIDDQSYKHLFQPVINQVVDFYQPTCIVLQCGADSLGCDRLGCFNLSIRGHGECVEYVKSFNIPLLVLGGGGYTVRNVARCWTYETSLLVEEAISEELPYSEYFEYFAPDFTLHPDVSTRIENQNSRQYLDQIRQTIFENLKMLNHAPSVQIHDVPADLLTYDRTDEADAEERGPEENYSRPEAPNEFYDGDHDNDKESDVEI
SENP1 inh conf: SENP1 (human) inhibition, single concentration confirmation | shares compounds with SENP1 inh | recombinant SENP1, CyPet-SUMO1-YPet FRET cleavage | inhibition, % at 10 µM | 34% of 520 active | AID 651678; in the data active = inhibition mostly above about 35%, no sharp cut-off; inactive = mostly below about 32%;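 note: 0% = enzyme with DMSO and 100% = no enzyme control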
SENP1 kin conf: confirmation of human SENP1 SUMO protease inhibitors, kinetic | shares compounds with SENP1 inh | recombinant SENP1, CyPet-SUMO1-YPet FRET kinetic cleavage | inhibition, % at 10 µM | 26% of 520 active | AID 651690; in the data active = inhibition mostly above about 32%, no sharp cut-off; inactive = mostly below about 29%;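 note: 0% = DMSO with enzyme and 100% = no enzyme substrate only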
Active calls of the source: *. This is a sample that favours compounds with a hit; in the whole collection about 4.2% have one here.

Results for COc1ccc(C)c2sc(N(CCCN(C)C)C(=O)c3ccc4c(c3)OCCO4)nc12 ?
AHR activator: 6.0; SENP1 inh: -59.3; GAA850 FXN act: 1.3; CTSL1 counter: 3.0; HDAC3 inhib: 10.6

Results for Oc1ccccc1C=NN1CCCCCC1 ?
SENP1 inh: 0.4; GAA850 FXN act: 3.9

Results for O=C(N/N=C(\CC(=O)c1cccs1)C(F)(F)F)c1ccncc1 ?
M18AAP inhibitor: 13.4; AHR activator: 3.4; SENP1 inh: 40.2*; GAA850 FXN act: -4.5; CTSL1 counter: 1.1; HDAC3 inhib: 8.1; SENP1 inh conf: 50.3*; SENP1 kin conf: 38.0*

Results for Cc1ccc(N)cc1NC(=O)CN1CCOCC1 ?
M18AAP inhibitor: 8.8; AHR activator: 0.1; SENP1 inh: 3.0; GAA850 FXN act: 1.3; CTSL1 counter: 6.5; HDAC3 inhib: 5.3

What do the screens show for `Cc1nc2ccccc2c(=O)n1/N=C/c1ccc2ccccc2c1O`?
M18AAP inhibitor: 2.2; AHR activator: 24.3; SENP1 inh: -33.2; GAA850 FXN act: -2.4; CTSL1 counter: 5.9; HDAC3 inhib: -0.1

Results for CCOC(=O)/C=C/c1cccc(C)c1O ?
SENP1 inh: 32.3*; SENP1 inh conf: 17.2; SENP1 kin conf: 36.5*

What do the screens show for `COCCN(CC(=O)Nc1cccc(C)c1C)C(=O)/C=C/c1ccc2c(c1)OCCO2`?
SENP1 inh: -2.2; GAA850 FXN act: 0.6

What do the screens show for `CCN(CC)CCNc1cccc2sc3ccccc3c(=O)c12`?
SENP1 inh: 32.5*; GAA850 FXN act: 2.6; SENP1 inh conf: 38.5*; SENP1 kin conf: 25.9

How did CCOC(=O)c1sc2nc(C)nc(NCc3ccc(F)cc3)c2c1C do in these assays?
M18AAP inhibitor: 0.6; AHR activator: 4.0; SENP1 inh: 36.4*; GAA850 FXN act: -1.1; CTSL1 counter: 2.0; HDAC3 inhib: -2.3; SENP1 inh conf: -18.9; SENP1 kin conf: 17.9

What do the screens show for `CC1(Cc2ccccc2C#N)C(=O)Nc2cc(-c3ccccc3Cl)ccc21` (centres undefined)?
SENP1 inh: 0.3; GAA850 FXN act: 3.8

Results for O=C(N/C(=C/c1ccco1)C(=O)N1CCCCCC1)c1ccccc1 ?
M18AAP inhibitor: 17.3; AHR activator: -0.4; SENP1 inh: -3.8; GAA850 FXN act: 3.5; CTSL1 counter: -0.6; HDAC3 inhib: -4.4

Results for CN(C)CCNc1cccc2sc3ccc(O)cc3c(=O)c12 ?
SENP1 inh: 48.6*; SENP1 inh conf: 57.3*; SENP1 kin conf: 26.3

What do the screens show for `Cc1cc(Oc2ccc(=O)n(C)n2)nc(SCC(N)=O)n1`?
M18AAP inhibitor: -0.6; AHR activator: -3.7; SENP1 inh: 38.0*; GAA850 FXN act: 0.6; CTSL1 counter: -3.4; HDAC3 inhib: -0.7; SENP1 inh conf: -2.4; SENP1 kin conf: -3.7

Results for C[C@]12CC[C@H](O)CC1=CCC1C2CC[C@@]2(C)C1CC[C@@H]2NCc1ccccc1 (some centres undefined) ?
SENP1 inh: 1.7; GAA850 FXN act: -0.6

How did O=C1C2=C(SCCS2)C(=O)N1c1ccccc1 do in these assays?
M18AAP inhibitor: -1.2; AHR activator: -3.6; SENP1 inh: 35.9*; GAA850 FXN act: 3.1; CTSL1 counter: 0.0; HDAC3 inhib: -1.8; SENP1 inh conf: 21.4; SENP1 kin conf: 28.6

How did COc1cc(S(=O)(=O)Nc2ccc3c(c2)C(=O)N(C)C3=O)ccc1NC(C)=O do in these assays?
AHR activator: 0.1; SENP1 inh: 54.1*; GAA850 FXN act: 0.8; HDAC3 inhib: -3.6; SENP1 inh conf: 41.3*; SENP1 kin conf: 43.4*

How did COc1ccc(OC)c(NC(=O)c2cccc3c2C(=O)N(C2CCCCC2)C3)c1 do in these assays?
M18AAP inhibitor: 2.5; AHR activator: 14.1; SENP1 inh: -14.7; GAA850 FXN act: 0.1; CTSL1 counter: 0.7; HDAC3 inhib: -3.8

Results for CCOC(=O)C1=C(COC(=O)c2ccc3ccccc3c2O)NC(=O)NC1C (centres undefined) ?
AHR activator: 43.1; SENP1 inh: 38.1*; GAA850 FXN act: 3.0; HDAC3 inhib: -2.2; SENP1 inh conf: 1.8; SENP1 kin conf: -1.0

Results for COc1cc(/C=N/n2c(SC)nnc(C(C)(C)C)c2=O)ccc1O ?
M18AAP inhibitor: 4.4; AHR activator: -0.9; SENP1 inh: 51.8*; GAA850 FXN act: 1.1; CTSL1 counter: 3.3; HDAC3 inhib: 1.5; SENP1 inh conf: 11.6; SENP1 kin conf: 8.1

Results for O=C1c2cc(Cl)ccc2-c2c(O)cc(Cl)cc21 ?
SENP1 inh: 48.9*; GAA850 FXN act: -1.3; SENP1 inh conf: 18.7; SENP1 kin conf: 15.2

What do the screens show for `COc1ccc(S(=O)(=O)Nc2ccc3c(c2)CCC3)cc1`?
M18AAP inhibitor: 10.7; AHR activator: 3.7; SENP1 inh: 2.1; GAA850 FXN act: 0.7; CTSL1 counter: 2.1; HDAC3 inhib: 2.8

What do the screens show for `O=c1[nH]c(/C=C\c2cccc(O)c2)nc(O)c1[N+](=O)[O-]`?
M18AAP inhibitor: 5.7; AHR activator: -0.7; SENP1 inh: 3.2; GAA850 FXN act: 1.1; CTSL1 counter: 1.2; HDAC3 inhib: 8.9

How did COc1cccc(NC(=O)Cc2ccccc2)c1 do in these assays?
M18AAP inhibitor: 3.5; AHR activator: 12.8; SENP1 inh: -0.9; GAA850 FXN act: 0.5; CTSL1 counter: -1.5; HDAC3 inhib: -1.5

What do the screens show for `CCOc1ccccc1OCC(=O)Nc1nc2ccccc2[nH]1`?
M18AAP inhibitor: 2.8; AHR activator: 2.2; SENP1 inh: 2.3; GAA850 FXN act: 2.0; CTSL1 counter: 1.8; HDAC3 inhib: -0.1

What do the screens show for `CCOC(=O)c1[nH]c(=S)[nH]c1C`?
SENP1 inh: 0.4; GAA850 FXN act: 0.4
